Source: paper PMC5720355 (ACS chemical biology, 2017)

Key:
20S proteasome = conditions: read-out: EC50, enhancing 20S mediated protein degradation; cited from earlier work
[1] = target: purified 20S proteasome with tau441 and GAPDH (Homo sapiens, UniProt P25787+P60900); assay: In vitro degradation of tau441; type: biochemical; conditions: compounds 30 μM; SDS 0.02%
In short: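 Pre-incubate 15nM purified human 20S proteasome with test compound or vehicle for 20 min at RT in 20mM HEPES pH 7.4, 2mM EDTA, 1mM EGTA. Add recombinant tau441 plus GAPDH (0.1μM each, final) and incubate 1 h at 37 °C. Resolve on a 4-20% tris-glycine gel and immunoblot. Quantify tau by densitometry against untreated tau control.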

[2] = test system: Glioblastoma (U87-MG) cells; assay: Tau degradation in U87MG cells, immunoblot; type: cell-based, human; conditions: 50 μM, 24 h, cycloheximide 20 μg/mL
[3] = test system: HEK 293 cells stably expressing ODC-GFPSpark; assay: ODC-GFPSpark degradation in HEK 293T cells, immunoblot; type: cell-based, human; conditions: 50 μM, 24 h, cycloheximide 20 μg/mL
[4] = target: human constitutive 20S proteasome (CT-L, β5) (Homo sapiens, UniProt P25787+P60900); assay: Proteasome activity assay, 20S chymotrypsin-like; type: biochemical; conditions: for enhancement of 20S proteolytic (CT-L) activity, in words: CT-L peptide substrate
[5] = target: human constitutive 20S proteasome (T-L, β2) (Homo sapiens, UniProt P25787+P60900); assay: Proteasome activity assay, 20S tryptic-like; type: biochemical; conditions: read-out: EC50, tryptic-like (T-L) activity; Boc-LRR-AMC
[6] = target: human constitutive 20S proteasome (Casp-L, β1) (Homo sapiens, UniProt P25787+P60900); assay: Proteasome activity assay, 20S caspase-like; type: biochemical; conditions: read-out: EC50, caspase-like (Casp-L) activity; Z-LLE-AMC
[7] = target: purified human 20S proteasome with α-synuclein and GAPDH (Homo sapiens, UniProt P25787+P60900); assay: In vitro degradation of α-synuclein; type: biochemical
In short: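 Pre-incubate 15nM purified human 20S with test compound (3, 10, 30 μM) or vehicle for 20 min at RT in 20mM HEPES pH 7.4, 2mM EDTA, 1mM EGTA. Add recombinant α-synuclein and GAPDH (0.5μM each, final) and incubate 1 h at 37 °C. Immunoblot α-syn and GAPDH. Controls: reactions without 20S, and 20S pre-treated with bortezomib (3μM).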

26S proteasome = 26S proteasome (Homo sapiens, UniProt P25787+P60900); assay: Proteasome activity assay, 26S-mediated proteolysis of CT-L peptide probe; type: biochemical
In short: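 Pre-incubate 1nM human 26S proteasome with test compound for 10 min at RT in 50mM Tris-HCl pH 7.5 containing 5mM MgCl2 and 2.5mM ATP. Add Suc-LLVY-AMC (10μM) and read the fluorescence increase per minute for 1 h at 37 °C (380-460nm). Express activity as fold of vehicle control.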

rate of 20S-mediated degradation of tau compared to 20S/vehicle control [1] | enhancement of 20S proteolytic (CT-L) activity, in words [4] | SMILES | tau concentrations compared to the vehicle control [2] | GFP-ODC levels compared to controls [3] | other results
– | – | CCCCC/C=C\C/C=C\C/C=C\C/C=C\CCCC(=O)Nc1ccc(O)cc1 [AM-404] | – | – | EC50 (20S proteasome): ~32 µM
significantly enhance | enhanced 20S proteolytic activity | CN(C)CCCN1c2ccccc2Sc2ccc(Cl)cc21 [chlorpromazine, reference compound] | significantly reducing tau concentrations | reduced GFP-ODC levels | –
– | – | CC(C)CCCN1c2ccccc2Sc2ccccc21 [compound 1] | modest clearance of tau | – | –
significantly enhance | enhanced 20S proteolytic activity | O=S(=O)(O)CCCCN1c2ccccc2Sc2ccccc21 [compound 2] | significantly reducing tau concentrations | reduced GFP-ODC levels | EC50 [5]: 10 µM; EC50 [6]: 4.8 µM; rate of 20S-mediated degradation of α-syn compared to 20S/vehicle control ([7]; 3, 10 and 30 μM, concentration-dependent): significantly enhanced; α-Syn levels in the absence of 20S or with 20S pretreated with bortezomib ([7]; BTZ 3 μM): unaffected; 20S-mediated degradation of the structured protein GAPDH ([7]; any of the concentrations tested (3, 10, 30 μM)): does not enhance; fold enhancement of 20S activity ([4]; at 10 μM): ~4 fold; concentration above which 20S activity drops ([4]; concentration response up to 70 μM, CT-L substrate): > 35 µM; effect on 26S-mediated proteolysis of the CT-L peptide probe (26S proteasome): did not affect

SMILES | rate of 20S-mediated degradation of tau compared to 20S/vehicle control [1] | enhancement of 20S proteolytic (CT-L) activity, in words [4] | tau concentrations compared to the vehicle control [2] | GFP-ODC levels compared to controls [3] | other results
CCCCCCCCCCCCOS(=O)(=O)[O-].[Na+] [SDS, sodium dodecyl sulfate] | prevents | – | – | – | –
O=S(=O)(O)CCCN1c2ccccc2Sc2ccc(Cl)cc21 [compound 3] | – | no significant enhancement | – | – | –
